From ChEMBL document CHEMBL1154331, “Allenyl and alkynyl phenyl ethers from the endolichenic fungus Neurospora terricola” (J Nat Prod, 2009)

Legend:
HeLa = experiment: Cytotoxicity against human HeLa cells after 48 hrs by MTT assay; assay type: functional, cell-based
In short: (§1)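 Run in triplicate; 10^4 cells per well, attached overnight. Cells exposed 4 h at 37 °C, 5% CO2, to compounds serially diluted from 10 mg/mL DMSO stocks (vehicle wells 0.2% DMSO in medium), then medium changed to fresh DMEM and grown a further 48 h. MTT at 0.5 mg/mL added for 3 h at 37 °C in the dark; formazan dissolved in DMSO, absorbance read at 540 nm.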

MCF7 = experiment: Cytotoxicity against human MCF7 cells after 48 hrs by MTT assay; assay type: functional, cell-based; conditions: MCF7, 48 h; in short: as §1

`C#C[C@H](O)COc1ccc(COC)cc1` gave an IC50 (HeLa) of 92.6 µM and an IC50 (MCF7) of 116 µM.

With `C#C[C@H](O)COc1ccc(COC(C)=O)cc1` the IC50 (HeLa) was over 171 µM and the IC50 (MCF7) was over 171 µM.

`O=c1[nH]cc(F)c(=O)[nH]1` [FLUOROURACIL] showed an IC50 (HeLa) of 10 µM.

`C=C=CCOc1ccc(CO[C@@H]2O[C@H](CO)[C@@H](O)[C@H](O)[C@H]2O)cc1` [TERRICOLLENE A] gave an IC50 (HeLa) of 53.3 µM and an IC50 (MCF7) of 59.2 µM.

`C=C=CCOc1ccc(CO[C@@H]2O[C@H](CO)[C@@H](O)[C@H](O)[C@@H]2O)cc1` [TERRICOLLENE B] gave an IC50 (HeLa) of over 118 µM and an IC50 (MCF7) of over 118 µM.

`C=C=CCOc1ccc(CO)cc1` [TERRICOLLENE C] gave an IC50 (HeLa) of 85.2 µM and an IC50 (MCF7) of 114 µM.

Compound `C#C[C@H](O)COc1ccc(CO)cc1` [TERRICOLYNE] has an IC50 (HeLa) of over 200 µM and an IC50 (MCF7) of over 200 µM.
